Measurements reported in ChEMBL document CHEMBL4616587, “Kolavenic acid analog restores growth in HSET-overproducing fission yeast cells and multipolar mitosis in MDA-MB-231 human cells” (Bioorg Med Chem, 2020).
Blank lines part the entries; values can stand above or below the molecule they belong to. Calls of active or inactive are those of the source. The calls are words filed in the database; no cut-off is given here.

Columns and labels:
[1] = system: Schizosaccharomyces pombe; experiment: Inhibition of HSET in Schizosaccharomyces pombe TY27 overexpressing GFP-HSET assessed as inhibition of HSET overproduction-induced lethal growth defects by measuring growth restoring activity incubated for 3 days by agar plate-based method
Procedure, shortened: (§1)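 Fission yeast TY27: drug-sensitive YA8 background (h+ bfr1::ura4+ pmd1::hisG leu1 ura4) carrying the pREP41-GFP-HSET plasmid, with the pREP41-GFP vector strain TY26 alongside. Simple plate assay on rich YE5S agar plates, read as restoration of growth of the HSET-overproducing cells. Screened set included SCADS Inhibitor Kits and inhibitors aimed at tubulin or Eg5.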

[2] = system: Schizosaccharomyces pombe; experiment: Inhibition of HSET in Schizosaccharomyces pombe TY27 overexpressing GFP-HSET assessed as inhibition of HSET overproduction-induced lethality by measuring increase in cell viability at 3.3 uM incubated for 2 to 3 days relative to control
[3] = system: MDA-MB-231; experiment: Antiproliferative activity against human MDA-MB-231 cells assessed as inhibition of cell viability incubated for 48 hrs by MTT assay; type: functional, cell-based; settings: MDA-MB-231, 48 h
[4] = target: T1, Kinesin-like protein KIFC1 (Homo sapiens) (UniProt Q9BW19); experiment: (§2) Inhibition of HSET in human MDA-MB-231 cells overexpressing HSET and possessing supernumerary centrosomes assessed as inhibition of centrosome clustering by measuring increase in multipolar spindle formation at 250 uM incubated for 24 hrs by Hoechst 33342 staining based fluorescence microscopic method; type: cell-based
T1 sequence (whole entry): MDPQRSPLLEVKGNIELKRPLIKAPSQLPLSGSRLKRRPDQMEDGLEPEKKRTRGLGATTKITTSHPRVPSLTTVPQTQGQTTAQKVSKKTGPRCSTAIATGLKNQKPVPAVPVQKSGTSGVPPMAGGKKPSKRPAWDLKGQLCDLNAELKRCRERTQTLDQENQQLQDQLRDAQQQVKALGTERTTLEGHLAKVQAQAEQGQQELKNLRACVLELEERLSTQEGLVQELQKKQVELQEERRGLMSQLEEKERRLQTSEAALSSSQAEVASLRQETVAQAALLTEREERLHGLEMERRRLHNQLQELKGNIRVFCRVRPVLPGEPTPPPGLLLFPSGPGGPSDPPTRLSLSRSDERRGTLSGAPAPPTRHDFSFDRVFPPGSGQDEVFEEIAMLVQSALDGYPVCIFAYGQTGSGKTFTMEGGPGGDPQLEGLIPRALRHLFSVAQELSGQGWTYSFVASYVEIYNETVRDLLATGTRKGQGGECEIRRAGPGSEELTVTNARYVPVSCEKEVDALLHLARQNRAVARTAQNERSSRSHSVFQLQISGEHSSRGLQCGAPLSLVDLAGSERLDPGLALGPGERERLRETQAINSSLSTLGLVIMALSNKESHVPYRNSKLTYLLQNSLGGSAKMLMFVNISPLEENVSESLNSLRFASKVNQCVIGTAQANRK

[5] = system: Schizosaccharomyces pombe; experiment: (§3) Inhibition of HSET in Schizosaccharomyces pombe TY27 overexpressing GFP-HSET assessed as reversion of HSET-induced lethal abnormal monopolar spindle formation to bipolar formation by measuring cells containing monopolar spindles at 0.1 ug/ml incubated for 2 days by wide field inverted epifluorescence microscopic method (reference value: 76%); design: scale not given: the % may be the effect or the level left
[6] = system: Schizosaccharomyces pombe; experiment: Inhibition of HSET in Schizosaccharomyces pombe TY27 overexpressing GFP-HSET assessed as inhibition of HSET overproduction-induced lethality by measuring cell growth at 3.3 uM incubated for 2 to 3 days (reference value: 5%); design: scale not given: the % may be the effect or the level left
[7] = system: WI-38; experiment: Antiproliferative activity against human WI38 cells assessed as inhibition of cell viability incubated for 48 hrs by MTT assay; type: functional, cell-based; settings: WI-38, 48 h
[8] = system: Schizosaccharomyces pombe; experiment: as §3, with “1” for “0.1”; design: scale not given: the % may be the effect or the level left
[9] = system: Schizosaccharomyces pombe; experiment: Inhibition of HSET in Schizosaccharomyces pombe TY27 overexpressing GFP-HSET assessed as inhibition of HSET overproduction-induced lethality by measuring cell viability at 3.3 uM incubated for 2 to 3 days relative to control
[10] = system: Schizosaccharomyces pombe; experiment: Inhibition of HSET in Schizosaccharomyces pombe TY27 overexpressing GFP-HSET assessed as inhibition of HSET overproduction-induced lethal growth defects by measuring growth restoring activity at 25 ng/spot incubated for 3 days by agar plate-based method; procedure, shortened: as §1
[11] = system: Schizosaccharomyces pombe; experiment: Inhibition of HSET in Schizosaccharomyces pombe TY27 overexpressing GFP-HSET assessed as inhibition of HSET overproduction-induced lethality by measuring cell viability at 0.25 uM incubated for 2 to 3 days relative to control
[12] = system: Schizosaccharomyces pombe; experiment: Inhibition of HSET in Schizosaccharomyces pombe TY27 overexpressing GFP-HSET assessed as inhibition of HSET overproduction-induced lethality by measuring increase in cell viability at 0.25 uM incubated for 2 to 3 days relative to control
[13] = target: T1, Kinesin-like protein KIFC1 (Homo sapiens); experiment: as §2, with “bipolar” for “increase in multipolar”, “40” for “250”, “method relative to control” for “method”; type: cell-based; design: scale not given: the % may be the effect or the level left
[14] = target: T1, Kinesin-like protein KIFC1 (Homo sapiens); experiment: Inhibition of HSET in human MDA-MB-231 cells overexpressing HSET and possessing supernumerary centrosomes assessed as inhibition of centrosome clustering by measuring increase in multipolar spindle formation incubated for 24 hrs by Hoechst 33342 staining based fluorescence microscopic method; type: cell-based
[15] = target: T1, Kinesin-like protein KIFC1 (Homo sapiens); experiment: as §2, with “20” for “250”, “method relative to control” for “method”; type: cell-based; design: scale not given: the % may be the effect or the level left
[16] = target: T1, Kinesin-like protein KIFC1 (Homo sapiens); experiment: as §2, with “40” for “250”, “method relative to control” for “method”; type: cell-based; design: scale not given: the % may be the effect or the level left
[17] = system: Schizosaccharomyces pombe; experiment: Inhibition of HSET in Schizosaccharomyces pombe TY27 overexpressing GFP-HSET assessed as inhibition of HSET overproduction-induced lethality by measuring cell growth at 0.25 uM incubated for 2 to 3 days (reference value: 8%); design: scale not given: the % may be the effect or the level left
[18] = system: Schizosaccharomyces pombe; experiment: as §3, with “0.01” for “0.1”; design: scale not given: the % may be the effect or the level left
[19] = target: T1, Kinesin-like protein KIFC1 (Homo sapiens); experiment: as §2, with “bipolar” for “increase in multipolar”, “20” for “250”, “method relative to control” for “method”; type: cell-based; design: scale not given: the % may be the effect or the level left
[20] = system: Schizosaccharomyces pombe; experiment: Inhibition of tubulin in Schizosaccharomyces pombe TY27 overexpressing GFP-HSET assessed as growth restoring activity incubated for 3 days by agar plate-based method; procedure, shortened: as §1
[21] = system: Schizosaccharomyces pombe; experiment: Inhibition of Eg5 in Schizosaccharomyces pombe TY27 overexpressing GFP-HSET assessed as growth restoring activity incubated for 3 days by agar plate-based method; procedure, shortened: as §1
[22] = system: Schizosaccharomyces pombe; experiment: Inhibition of HSET in Schizosaccharomyces pombe TY27 overexpressing GFP-HSET assessed as inhibition of HSET overproduction-induced lethality by measuring cell growth at 2.8 uM incubated for 2 to 3 days (reference value: 6%); design: scale not given: the % may be the effect or the level left
[23] = system: Schizosaccharomyces pombe; experiment: Inhibition of HSET in Schizosaccharomyces pombe TY27 overexpressing GFP-HSET assessed as inhibition of HSET overproduction-induced lethality by measuring cell viability at 2.8 uM incubated for 2 to 3 days relative to control
[24] = system: Schizosaccharomyces pombe; experiment: Inhibition of HSET in Schizosaccharomyces pombe TY27 overexpressing GFP-HSET assessed as inhibition of HSET overproduction-induced lethal growth defects by measuring growth restoring activity at 6.25 to 50 ug/spot incubated for 3 days by agar plate-based method; procedure, shortened: as §1
[25] = system: Schizosaccharomyces pombe; experiment: Inhibition of HSET in Schizosaccharomyces pombe TY27 overexpressing GFP-HSET assessed as inhibition of HSET overproduction-induced lethality by measuring increase in cell viability at 2.8 uM incubated for 2 to 3 days relative to control

SMILES: CCCc1cc(C(=O)N[C@H](Cc2ccc(-c3cccc(OC(F)(F)F)c3)nc2)C(=O)N[C@@H]2CCNC2)sc1C
growth restoration (qualitative) [1]: Dose-dependent effect

SMILES: CC1=CCC[C@@H]2[C@@](C)(CC/C(C)=C/C(=O)O)[C@H](C)CC[C@@]12C [KOLAVENIC ACID]
fold change (FC) [2]: > 2
IC50 [3]: 272 µM
inhibition [4]: inactive
Activity [5]: 50%
Activity [6]: 8%
IC50 [7]: 265 µM
growth restoration (qualitative) [1]: Dose-dependent effect
Activity [8]: 7%
Activity [9]: 59%

SMILES: C/C=C(\C)C(=O)O[C@@H]1C[C@@H](C)[C@@](C)(CC/C(C)=C/C(=O)O)[C@@H]2CCC=C(C)[C@]12C
inhibition [10]: inactive
IC50 [3]: 81.9 µM
Activity [5]: 12%
Activity [11]: 89%
IC50 [7]: 100 µM
fold change (FC) [12]: > 2
Activity [13]: 23%
inhibition [14]: Dose-dependent effect
Activity [15]: 44%
growth restoration (qualitative) [1]: Dose-dependent effect
Activity [16]: 77%
Activity [17]: 13%
Activity [18]: 53%
Activity [19]: 49%

SMILES: CCOC(=O)C1=C(C)NC(=S)NC1c1cccc(O)c1 (centres undefined)
inhibition [21]: inactive

SMILES: COC(=O)Nc1nc2cc(C(=O)c3cccs3)ccc2[nH]1
inhibition [20]: inactive

The next lines start with results.

inhibition [20]: inactive
SMILES: CC(=O)O[C@H]1C(=O)[C@@]2(C)[C@H]([C@H](OC(=O)c3ccccc3)[C@]3(O)C[C@H](OC(=O)[C@H](O)[C@@H](NC(=O)c4ccccc4)c4ccccc4)C(C)=C1C3(C)C)[C@]1(OC(C)=O)CO[C@@H]1C[C@@H]2O

IC50 [3]: 4.4 µM
SMILES: COc1cccc2c1C(=O)c1c(O)c3c(c(O)c1C2=O)C[C@@](O)(C(=O)CO)C[C@@H]3O[C@H]1C[C@H](N)[C@H](O)[C@H](C)O1 [DOXORUBICIN]

IC50 [3]: 261 µM
inhibition [4]: inactive
SMILES: CC(=O)O[C@@H]1C[C@@]2(C)C(C)=CCC[C@@H]2[C@@](C)(CC/C(C)=C/C(=O)O)[C@@H]1C
Activity [22]: 8%
Activity [5]: 49%
Activity [23]: 81%
IC50 [7]: 265 µM
growth restoration (qualitative) [1]: Dose-dependent effect
inhibition [24]: inactive
Activity [8]: 11%
fold change (FC) [25]: > 2

inhibition [20]: inactive
SMILES: CC[C@]1(O)C[C@H]2CN(CCc3c([nH]c4ccccc34)[C@@](C(=O)OC)(c3cc4c(cc3OC)N(C)[C@H]3[C@@](O)(C(=O)OC)[C@H](OC(C)=O)[C@]5(CC)C=CCN6CC[C@]43[C@@H]65)C2)C1
